A selection: hits, their analogues and other compounds. The true share with any hit is near 4.9%.
APP 5'UTR act – activators of APP 5'UTR luciferase reporter, primary screen, SH-SY5Y cells; SH-SY5Y APP 5'UTR luciferase reporter, luminescence; zero percent = DMSO vehicle wells; activation, % at 2 µM; 190,000 compounds, 1% hits;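 active = activation above a set limit, based on mean plus 3 SD of controls, cut at about 140% in these data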
NF-kB neuron act – activators of NF-kB expression in neurons, primary screen, cell-based, HTS | human neuronal cells, NF-kB reporter expression; stronger effect = higher value | fold change at 12.5 µM | 190,000 compounds, 1.6% hits; in the data active = fold change above about 3.3
STAT3 inh-1 – IL-6 driven STAT3 reporter inhibitors, primary screen, U3A cells, luciferase, luminescence, MLSCN library. IL-6 STAT3-luciferase reporter; host cell line lacks STAT1. inhibition, % at 5.5 µM. 190,000 compounds, 0.89% hits. AID 862, 2007;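 active = inhibition above the mean inhibition across all screened compounds plus 3 SD, cut at about 44% in these data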;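 also: 0% = DMSO only wells and 100% = 100 µM nifuroxazide control wells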
STAT1 inh – STAT1 signaling inhibitors, primary screen, cell-based, HTS, luciferase reporter | NIH 3T3 STAT1-luciferase reporter, IFN-gamma, luminescence | inhibition, % at 5.5 µM | 200,000 compounds, 0.35% hits;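 active = inhibition above a set limit, the mean inhibition across all tested compounds plus 3 SD, cut at about 34% in these data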;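 also: 0% = IFN-gamma with DMSO and 100% = IFN-gamma with 300 µM nifuroxazide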
STAT1 activator – STAT1 signaling activators, primary screen, cell-based, HTS, luciferase reporter | AID 932, 2007 | NIH 3T3 STAT1-luciferase reporter, IFN-gamma, luminescence; 100% = IFN-gamma alone, no compound | activation (% of control), % at 5.5 µM | 200,000 compounds, 2.6% hits;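 active = activation above the screen-wide mean activation plus 3 SD, cut at about 130% in these data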;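 also: raw ratio to IFN-gamma control signal so 100% means no change and 0% no light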
STAT3 activator – IL-6 driven STAT3 reporter potentiators, primary screen, U3A cells, luciferase, luminescence, MLSCN library. activation (% of control), % at 5.6 µM. IL-6 STAT3-luciferase reporter; 100% = signal with IL-6 EC80 alone. 190,000 compounds, 0.91% hits. AID 871, 2007;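 active = activation above the screen-wide mean of compound activation plus 3 SD, cut at about 130% in these data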;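 also: 0% = background luminescence of wells with medium and substrate only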
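System – human U3A cells carrying STAT3-luciferase construct · Probe or stimulus – Interleukin-6, 33 ng/mL · Schedule – compound 1 h, then IL-6 6 h at 37 °C · Signal – luminescence from STAT3-driven luciferase reporter · Evaluation – percent of IL-6-only median luminescence · Benchmarks – IL-6-only high control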
STAT3 inh-2 – STAT3 reporter inhibitors, retest of hits, confirmation, U3A cells, luciferase, luminescence. shares compounds with STAT3 inh-1. IL-6 STAT3 luciferase reporter; cell line lacks STAT1. inhibition, % at 5.7 µM. 1,200 compounds, 45% hits;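 active = inhibition above the hit cutoff computed for the primary STAT3 screen, cut at about 44% in these data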;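 also: 0% = IL-6 plus DMSO and 100% = IL-6 plus nifuroxazide control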
NFkB inh STAT3ct – NF-kB reporter inhibitors in human cells, confirmation, counter-screen for STAT3 inhibitor project, cell-based, HEK293T, luciferase, TNF-alpha stimulus; shares compounds with STAT3 inh-1; TNF-alpha induced; inhibition, % at 5.7 µM; 1,200 compounds, 36% hits;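 active = inhibition above the mean of solvent-only control wells plus 3 SD, cutoff set per campaign, cut at about 13% in these data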;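 also: 0% = TNF-alpha with DMSO and 100% = TNF-alpha with MG high control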
STAT1 inh 2 – STAT1 reporter inhibitors, IFN-gamma induced, confirmation, counter-screen for STAT3 inhibitor project, cell-based, NIH 3T3, luciferase luminescence; shares compounds with STAT3 inh-1; 1,200 compounds, 27% hits; NIH 3T3 STAT1-luciferase reporter; inhibition, % at 5.7 µM; AID 1317, 2008;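 active = inhibition above the mean plus 3 SD of solvent-only control wells, limit set per screening run, cut at about 16% in these data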;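 also: 0% = DMSO with IFN-gamma and 100% = nifuroxazide control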
The depositor's hits bear a star; / = not tested or not shown.

SMILES	APP 5'UTR act	NF-kB neuron act	STAT3 inh-1	STAT1 inh	STAT1 activator	STAT3 activator	STAT3 inh-2	NFkB inh STAT3ct	STAT1 inh 2
CC(C)CNC(=O)c1cccc(NC(=O)Cc2ccc(Br)cc2)c1	-21.1	0.69	2.2	-3.1	102.8	100.4	/	/	/
Cc1ccc(-c2cc3c(N=O)c4ccccc4c-3n[nH]2)cc1	5.9	0.63	117.3*	33.1	69.0	8.6	98.2*	79.7*	2.4
CCCN(CCC)CCNC(=S)Nc1ccc2nc3n(c(=O)c2c1)CCCCC3	17.6	0.95	6.3	8.1	91.4	97.6	/	/	/
CC(=O)c1cn(CC(=O)Nc2cccc(C)c2C)c2ccccc12	-4.9	0.8	49.1*	29.2	71.6	59.9	43.7*	15.0*	22.6*
c1csc(-c2csc(-c3cccs3)n2)c1	53.2	2.05	-1.2	-30.7	127.9	105.3	/	/	/
N#Cc1ccc(NC(=O)CCc2nc3ccccc3s2)cc1	10.7	1.14	-4.4	-4.6	104.0	103.8	/	/	/
CN(C)/C=N/c1ncc(C(=O)c2ccc(-c3ccccc3)cc2)s1	5.5	1.14	22.4	1.1	97.3	88.4	/	/	/
COc1ccc(-c2cc(C(=O)NC3=NCCS3)c3ccccc3n2)cc1OC	-11.4	0.51	-18.2	-15.2	114.4	114.3	/	/	/
Cc1ccc2cc(C#N)c(NCCNC(=O)C3CC3)nc2c1C	-10.4	0.87	55.6*	8.1	92.7	57.8	14.3	-4.3	-8.3
CC[n+]1c(/C=C2\Sc3ccccc3N2C)ccc2cccc(C)c21	-51.9	0.1	84.5*	9.4	91.0	32.8	80.2*	31.1*	8.3
COc1cccc(-c2nc3ccccc3s2)c1O	212.0*	6.44*	43.9*	-26.9	122.7	64.7	-4.2	-11.1	-43.1
COc1cc(C(=O)Nc2cc(C)ccn2)cc(OC)c1OC	15.7	1.16	-1.1	1.8	98.3	105.0	/	/	/
c1ccc(-c2cnc(-c3ccccc3)nc2)cc1	78.7	9.41*	54.0*	-24.5	122.6	56.7	26.5	2.1	-67.9
Cc1ccc(CNC(=O)CCc2nnc(Cc3ccc(-c4ccccc4)cc3)o2)o1	2.9	1	3.2	6.9	91.7	100.2	/	/	/
COc1ccc(NS(=O)(=O)c2ccc(NC(=O)c3ccc(N(C)S(C)(=O)=O)cc3)cc2)c(OC)c1	1.6	1	73.1*	16.2	85.6	38.4	84.4*	26.0*	23.5*
O=C(CSc1nc(-c2ccco2)cc(C(F)(F)F)n1)Nc1ccc(C(=O)N2CCCCC2)cc1	4.8	0.68	50.4*	6.6	94.1	62.2	46.5*	14.8*	17.7*
Cc1cc(C)cc(-c2nnc(SCc3ccc(C(=O)O)cc3)o2)c1	18.1	1.21	8.1	3.3	96.6	97.7	/	/	/
CCN(CC)c1ccc2cc(-c3nc4ccccc4[nH]3)c(=O)oc2c1	185.2*	1.63	98.7*	24.5	77.7	21.4	76.0*	49.5*	16.7*
Cc1ccc(OCc2nc(-c3cccs3)no2)c([N+](=O)[O-])c1	197.9*	11.2*	49.7*	0.2	98.4	61.1	-53.4	-26.8	-151.6
COC(=O)c1ccc(NC(=O)c2ccc(N(C)S(C)(=O)=O)cc2)cc1	-28.4	1.22	52.0*	0.0	100.0	59.1	39.1	1.6	-7.9
Cc1ccc(C(=O)C[n+]2cc(-c3ccc(C)cc3)n3c2CCCCC3)cc1	3.7	1.13	70.6*	27.9	75.1	46.3	60.2*	-0.6	26.5*
Cc1cccc2nc(CSc3nc4ccccc4o3)cn12	24.2	1.44	8.7	-15.9	114.2	94.4	/	/	/
CCCOc1ccc(C(=O)Nc2ccc(N(C)C)cc2)cc1	4.8	1.44	46.6*	-20.7	118.8	67.3	29.8	-15.3	-41.8
CC(C)C(=O)c1cn(CC(=O)N2CCCc3ccccc32)c2ccccc12	11.0	0.86	-0.3	-0.9	100.8	101.5	/	/	/
O=C(CCC1CCCCC1)N1CCN(Cc2ccc3c(c2)OCO3)CC1	-3.4	1.1	-8.4	5.4	95.0	109.1	/	/	/
SMILES	APP 5'UTR act	NF-kB neuron act	STAT3 inh-1	STAT1 inh	STAT1 activator	STAT3 activator	STAT3 inh-2	NFkB inh STAT3ct	STAT1 inh 2
CCOC(=O)N1CCN(C(=O)CSCC(=O)Nc2nc(-c3ccc(-c4ccccc4)cc3)cs2)CC1	124.5	1.18	72.4*	-0.2	100.1	43.8	72.8*	15.4*	-8.1
CCOc1ncccc1C(=O)OCC(=O)Nc1ccc(-c2nc3ccc(C)cc3s2)cc1	163.9*	3.45*	72.1*	-18.6	116.8	39.0	45.6*	-20.5	-24.7
CC(=O)N1CCc2cc(C(=O)CN3CCN(c4cccc(Cl)c4)CC3)ccc21	5.4	0.78	45.1*	4.8	95.7	68.2	17.4	-7.6	-14.1
O=C(CN1CCCC1)Nc1nnc(-c2cccs2)s1	-4.5	1.61	4.2	-11.2	109.9	99.7	/	/	/
Fc1cccc(/C=N/Nc2ccc3ccccc3n2)c1	224.9*	1.22	60.1*	33.8	67.9	52.1	17.1	-4.1	-82.3
NC(=O)CSc1nnc(-c2ccc3c(c2)OCO3)o1	94.3	2.42	8.7	-14.1	113.3	92.9	/	/	/
CC(/C=N\NC(=O)Cn1c(C)nc2ccccc21)=C\c1ccccc1	-7.6	0.81	69.6*	20.2	81.7	41.5	69.1*	15.0*	17.3*
O=C(CSc1ccsc1[N+](=O)[O-])NCCc1ccc(Cl)cc1	5.2	1.07	-0.3	3.4	94.5	109.2	/	/	/
CCOCC(=O)Nc1nc2ccc(OC)cc2s1	72.6	3.27	27.6	-28.0	125.8	80.7	/	/	/
COc1ccc(-n2c(O)c(C=Nc3ccccc3)c3ccccc3c2=O)cc1	8.4	1.1	25.4	-13.5	111.4	81.6	/	/	/
Cc1ccc(-c2nc3ccc([N+](=O)[O-])cc3[nH]2)cc1	152.1*	5.94*	77.0*	31.4	70.6	40.5	32.3	-15.5	-126.9
CC(=O)Nc1nonc1NC(C)=O	-3.8	1.08	1.1	-3.1	102.8	102.8	/	/	/
CCC(=O)NNc1ncnc2ccccc12	2.6	1.25	-35.4	1.6	98.5	130.1	/	/	/
